Measured values: paper PMC7134359 (Nature, 2020)
Values joined by “and” are separate entries in the source; they are usually repeats but may differ in a detail not shown here. Equal entries are not always repeated. Where two headings read alike, the source gives them in different places.

How the values were obtained:
mMT1 [1] = biological target: T1, mMT1 (Mus musculus, UniProt Q61184); test: 2-[125I]-iodomelatonin competition binding, CHO cell membranes; conditions: read-out: KD mMT1
hMT1 = hMT1 (Homo sapiens, UniProt P48039); test: GloSensor cAMP assay; format: cell-based; conditions: for hMT1 Schild slope: Schild analysis, antagonism of melatonin, cAMP
hMT2 = biological target: T2, hMT2 (Homo sapiens, UniProt P49286); test: cell-based; format: cell-based; conditions: for hMT2 Schild slope: Schild analysis, antagonism of melatonin
T2 sequence (P49286 1-362): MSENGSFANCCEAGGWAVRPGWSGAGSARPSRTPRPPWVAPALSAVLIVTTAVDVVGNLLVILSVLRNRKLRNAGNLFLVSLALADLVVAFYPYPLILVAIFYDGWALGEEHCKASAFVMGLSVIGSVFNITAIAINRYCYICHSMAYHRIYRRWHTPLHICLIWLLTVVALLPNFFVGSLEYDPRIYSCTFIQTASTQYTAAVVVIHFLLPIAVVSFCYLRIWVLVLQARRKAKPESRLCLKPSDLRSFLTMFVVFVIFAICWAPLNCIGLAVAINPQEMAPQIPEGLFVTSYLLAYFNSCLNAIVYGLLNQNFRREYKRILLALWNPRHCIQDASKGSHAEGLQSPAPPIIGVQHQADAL

[2] = Plasma pharmacokinetics and brain distribution; format: in vivo; conditions: male, C57BL/6, mouse, iv, 2 mg/kg; for Kp at 30 min: brain and plasma; for AUC / Cmax / Vd / clearance / half-life: plasma
Summary of the method: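 Male C57BL/6 mice (nine) got a single 2 mg/kg IV dose in 5% N-methyl pyrrolidone, 5% Solutol HS-15, 90% saline. Retro-orbital blood (~60 μL, three mice per time point, light isoflurane) was taken at 0.08–24 hr and plasma stored at -70°C. Brains were collected at 0.5, 4 and 24 hr and homogenized in ice-cold PBS pH 7.4 at three times brain weight.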

mMT1 [3] = biological target: T1, mMT1; test: GloSensor cAMP assay; format: cell-based; conditions: for Emax: HEK293, read-out: mMT1 Emax
Summary of the method: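 HEK293T cells in DMEM with 10% dialyzed FBS were co-transfected with a mouse MT1 or MT2 (de-Tango-ized) construct plus GloSensor DNA (8 μg each). Next day, cells were seeded at 20,000/well in DMEM with 1% dialyzed FBS for 24 h, then switched to HBSS, 20 mM HEPES pH 7.4, 0.1% BSA. Inhibition of isoproterenol-stimulated cAMP was read by luminescence.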

[4] = system: C3H/HeN mice (WT, MT1KO, MT2KO); test: Phase shift of circadian running wheel activity onset in constant dark; format: in vivo; conditions: CT 10; 0.9 μg/mouse (about 0.03 mg/Kg)
[5] = system: C3H/HeN mice (WT, MT1KO, MT2KO); test: Re-entrainment; format: in vivo, mouse
[6] = system: C3H/HeN mice (WT, MT1KO, MT2KO); conditions: cited from earlier work
[7] = hMT1 pEC50, inhibition of isoproterenol-stimulated cAMP, HEK cells, agonist
[8] = hMT2 pEC50, inhibition of isoproterenol-stimulated cAMP, HEK cells, agonist
[9] = hMT1 pEC50 (Inverse), inverse agonist, isoproterenol-stimulated cAMP, HEK cells
[10] = pEC50 MT1 (IA), inverse agonist, as summarised in PK table
[11] = hMT2 pEC50 (Inverse), inverse agonist, isoproterenol-stimulated cAMP, HEK cells
[12] = MT2 activity, none detectable up to, cAMP assay

Sequence of hMT1 (P48039 whole entry): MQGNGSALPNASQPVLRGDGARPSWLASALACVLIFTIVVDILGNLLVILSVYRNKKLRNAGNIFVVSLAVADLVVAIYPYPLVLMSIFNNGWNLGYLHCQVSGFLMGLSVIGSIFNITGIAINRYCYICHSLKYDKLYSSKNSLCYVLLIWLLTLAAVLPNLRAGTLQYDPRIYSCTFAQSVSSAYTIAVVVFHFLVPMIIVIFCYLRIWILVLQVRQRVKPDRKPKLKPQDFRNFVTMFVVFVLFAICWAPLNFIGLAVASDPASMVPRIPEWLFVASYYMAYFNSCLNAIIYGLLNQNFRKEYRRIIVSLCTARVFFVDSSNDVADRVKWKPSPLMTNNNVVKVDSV
T1 sequence (Q61184 whole entry): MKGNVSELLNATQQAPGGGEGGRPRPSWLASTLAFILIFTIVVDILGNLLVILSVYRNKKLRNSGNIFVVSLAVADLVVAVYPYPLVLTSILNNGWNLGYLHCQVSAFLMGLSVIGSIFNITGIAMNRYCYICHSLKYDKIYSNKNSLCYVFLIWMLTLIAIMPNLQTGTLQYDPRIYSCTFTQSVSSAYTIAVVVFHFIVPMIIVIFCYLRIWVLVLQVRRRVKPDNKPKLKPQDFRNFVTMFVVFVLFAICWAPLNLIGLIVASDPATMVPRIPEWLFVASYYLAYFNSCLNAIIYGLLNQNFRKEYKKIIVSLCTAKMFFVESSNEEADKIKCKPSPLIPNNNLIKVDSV

## COc1ccc2[nH]c(I)c(CCNC(C)=O)c2c1 [2-[^125I]-iodomelatonin, 2-[^125I]-Iodomelatonin]
mMT1 [1]; GTP buffer
  Kd: 0.201 nM
mMT1 [1]; control buffer
  Kd: 0.087 nM

## Cc1nc(-c2cccc(NCc3ccccc3Cl)c2)n[nH]1 [ZINC37781618]
hMT1; hMT1 pEC50 (inactive analog), tested at concentrations up to 30μM
  EC50: > 31600 nM
hMT2; hMT2 pEC50 (inactive analog), tested at concentrations up to 30μM
  EC50: > 31600 nM

## COc1ccc(Br)c(CNc2cccnc2)c1 [ZINC128734226]
hMT1; [7]
  EC50: 158 nM
[2]
  Kp at 30 min: 1.58
  AUC: 282 ng·h/mL
  Cmax: 1920 ng/mL
  Vd: 1.11 L/kg
  clearance: 118 mL/min/kg
  half-life: 17.4 min
hMT2; [8]
  EC50: 6.31 nM

## COc1ccc(CN(C(=O)c2ccccc2F)c2ccncc2)cc1 [ZINC151192780]
hMT2; cAMP
  selectivity for MT2 over MT1: 89 fold

## COc1ccc(CN(C(=O)[C@H]2C[C@@H]2C)c2ccncc2)cc1 [ZINC151209032]
hMT1; HEK293, read-out: hMT1 % Emax
  Emax: 88%
hMT1; [7]
  EC50: 2000 nM
hMT1; hMT1 versus hMT2, cAMP assays
  melatonin receptor type selectivity (grouping): MT1-selective

## CC(C)c1ccc(CNc2cccc(-c3nnc[nH]3)c2)cc1 [ZINC157673384]
hMT1
  Kb: 12.6 nM
  hMT1 Schild slope: 0.80 ± 0.04
hMT1; HEK293, read-out: hMT1 % Emax (Inverse)
  Emax: 47%
hMT1; HEK293, read-out: hMT1 Emax
  Emax: -47 ± 12%
hMT1; [9]
  EC50: 20.9 nM
hMT1; [10]
  EC50: 20 nM
mMT1 [3]
  EC50: 100 nM
  Emax: -49 ± 3%
[2]
  Kp at 30 min: 1.43
  AUC: 564 ng·h/mL
  Cmax: 1300 ng/mL
  Vd: 1.38 L/kg
  clearance: 58.5 mL/min/kg
  half-life: 19.2 min
hMT2
  Kb: 200 nM
hMT2; HEK293, read-out: hMT2 % Emax (Inverse)
  Emax: 153%
hMT2; HEK293, read-out: hMT2 Emax
  Emax: -153 ± 14%
hMT2; cAMP
  hMT2 Schild slope: 1.0 ± 0.1
hMT2; [11]
  EC50: 661 nM
hMT2; pEC50 MT2 (IA), inverse agonist, as summarised in PK table
  EC50: 631 nM

## COC(=O)c1ccc(CSc2nnc(C3CC3)[nH]2)s1 [ZINC159050207]
hMT1; HEK293, read-out: hMT1 % Emax
  Emax: 99%
hMT1; [7]
  EC50: 1 nM
hMT2; HEK293, read-out: hMT2 % Emax
  Emax: 83%
hMT2; [8]
  EC50: 2 nM

## COc1cccc2c1CCN(C(=O)c1ccc(F)nc1)C2 [ZINC182731037]
hMT2; [12]
  EC50: > 30000 nM

## CN(Cc1ccncc1)c1ccnc(Cl)c1 [ZINC223593565]
hMT1; HEK293, read-out: hMT1 % Emax
  Emax: 86%
hMT1; [7]
  EC50: 398 nM
hMT2; HEK293, read-out: hMT2 % Emax
  Emax: 58%
hMT2; [8]
  EC50: 355 nM

## COc1ccc(CN(C)C(=O)c2cccc(OC(F)F)c2)cc1O [ZINC353044322]
hMT2; [12]
  EC50: > 30000 nM

## COc1ccc(CN(C(=O)c2scc(C)c2Cl)c2ccncc2)cc1 [ZINC485552623]
hMT1; [7]
  EC50: > 10000 nM

## Clc1ccc(CNc2cccc(-c3nnc[nH]3)c2)c(Br)c1 [ZINC555417447]
hMT1
  hMT1 Schild slope: 0.98 ± 0.03
hMT1; [9]
  EC50: 40.7 nM and 39.8 nM
hMT1; [10]
  EC50: 39.8 nM
mMT1 [3]
  EC50: 63.1 nM
  Emax: -56 ± 5%
[2]
  Kp at 30 min: 3.03
  AUC: 494 ng·h/mL
  Cmax: 1950 ng/mL
  Vd: 1.11 L/kg
  clearance: 67.1 mL/min/kg
  half-life: 16.2 min
hMT2; cAMP
  hMT2 Schild slope: 1.3 ± 0.4
hMT2; [11]
  EC50: 2000 nM
[4]
  advance of the onset of activity: approximately 1 hour

## Cc1cc(=O)n2ccn(CCc3ccc4c(c3)OC(F)(F)O4)c2n1 [ZINC664088238]
hMT1; [7]
  EC50: > 10000 nM

## CC(=O)NCCc1c(Cc2ccccc2)[nH]c2ccccc12 [luzindole]
[5]; 300 μg/mouse
  effect on re-entrainment: decelerates re-entrainment

## COc1ccc2[nH]cc(CCNC(C)=O)c2c1 [melatonin]
[5]; 30 μg/mouse
  effect on re-entrainment: accelerates re-entrainment
[6]
  ED50 (phase advance): 0.72 μg/mouse
